In ChEMBL document CHEMBL5230171, “Expanding the structure-activity relationships of alkynyl diphenylurea scaffold as promising antibacterial agents” (RSC Med Chem, 2023):
Activity calls are given as the source filed them.

What was measured:
Staphylococcus aureus [1] = assay: (§1) Antibacterial activity against methicillin resistant Staphylococcus aureus NRS384 USA300 infected in Balb/c mouse model of skin infection assessed as healing administered topically twice daily for three consecutive days from day 4 to 6 and measured 24 hrs post last dose; type: functional, organism-based; conditions: route top, time 4.0 day
Method in brief: (§2)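 Mice were anesthetized with 2,2,2-tribromoethanol and injected subcutaneously with 100 μL containing 2 × 10^9 CFU MRSA USA300 in 0.5% HPMC in saline. Topical treatment used a petroleum jelly vehicle, with a fusidic acid positive control. Lesions were photographed 24 h after the last dose. A ~1.5 cm2 skin patch (homogenized in 1 mL saline) and the spleen (in 0.5 mL) were serially diluted and plated on MSA at 37 °C overnight for CFU.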

Staphylococcus aureus [2] = assay: as §1, with “reduction in bacterial burden in skin lesions” for “healing”; type: functional; conditions: route top; time 4 day; method in brief: as §2
Staphylococcus aureus [3] = assay: Antibacterial activity against methicillin resistant Staphylococcus aureus NRS384 USA300 infected in Balb/c mouse model of skin infection assessed as reduction in inflammation administered topically twice daily for three consecutive days from day 4 to 6 and measured 24 hrs post last dose; type: functional, organism-based; conditions: route top, time 4.0 day; method in brief: as §2
Staphylococcus aureus [4] = assay: Antibacterial activity against methicillin sensitive Staphylococcus aureus 6538 assessed as inhibition of bacterial growth at 0.5 ug/ml incubated for 18 to 20 hrs by CLSI protocol based broth microdilution method; type: functional, organism-based; conditions: dose 0.5 µg/ml, time 18-20 hrs
Method in brief: (§3)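 Staphylococcal and E. coli strains were diluted from a 0.5 McFarland suspension in cation-adjusted Mueller Hinton broth to ~5 × 10^5 CFU mL−1. They were incubated with serial dilutions of test agent in broth microdilution, and the MIC was recorded.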

Staphylococcus aureus [5] = assay: Antibacterial activity against methicillin resistant Staphylococcus aureus 123 assessed as inhibition of bacterial growth at 0.5 ug/ml incubated for 18 to 20 hrs by CLSI protocol based broth microdilution method; type: functional, organism-based; conditions: dose 0.5 µg/ml, time 18-20 hrs
Staphylococcus aureus [6] = assay: Antibacterial activity against methicillin resistant Staphylococcus aureus 385 assessed as inhibition of bacterial growth at 0.5 ug/ml incubated for 18 to 20 hrs by CLSI protocol based broth microdilution method; type: functional, organism-based; conditions: dose 0.5 µg/ml, time 18-20 hrs
Staphylococcus aureus [7] = assay: Antibacterial activity against methicillin resistant Staphylococcus aureus 386 assessed as inhibition of bacterial growth at 0.5 ug/ml incubated for 18 to 20 hrs by CLSI protocol based broth microdilution method; type: functional, organism-based; conditions: dose 0.5 µg/ml, time 18-20 hrs
[8] = Cytotoxicity against human HaCaT cells assessed as tolerance by measuring cell viability at 64 ug/ml incubated for 24 hrs by MTS assay relative to control; type: toxicity, cell-based; conditions: at 64 µg/mL, read-out: Activity
Method in brief: (§4)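 Vero or HaCaT cells were exposed to 32, 64 and 128 μg mL−1 compound in triplicate for 24 h at 37 °C, 5% CO2, with a DMSO control. MTS was then added for 4 h and OD490 read. Analysis used two-way ANOVA with Dunnett's post hoc test (p < 0.05).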

Staphylococcus aureus [9] = assay: Antibacterial activity against vancomycin resistant Staphylococcus aureus 9 assessed as inhibition of bacterial growth at 0.5 ug/ml incubated for 18 to 20 hrs by CLSI protocol based broth microdilution method; type: functional, organism-based; conditions: dose 0.5 µg/ml, time 18-20 hrs
Staphylococcus aureus [10] = assay: Antibacterial activity against methicillin sensitive Staphylococcus aureus 107 assessed as inhibition of bacterial growth at 0.5 ug/ml incubated for 18 to 20 hrs by CLSI protocol based broth microdilution method; type: functional, organism-based; conditions: dose 0.5 µg/ml, time 18-20 hrs; method in brief: as §3
Staphylococcus aureus [11] = assay: Antibacterial activity against methicillin resistant Staphylococcus aureus 384 assessed as inhibition of bacterial growth at 0.5 ug/ml incubated for 18 to 20 hrs by CLSI protocol based broth microdilution method; type: functional, organism-based; conditions: dose 0.5 µg/ml, time 18-20 hrs
Staphylococcus aureus [12] = assay: Antibacterial activity against vancomycin resistant Staphylococcus aureus 10 assessed as inhibition of bacterial growth at 0.5 ug/ml incubated for 18 to 20 hrs by CLSI protocol based broth microdilution method; type: functional, organism-based; conditions: dose 0.5 µg/ml, time 18-20 hrs
Staphylococcus aureus [13] = assay: Antibacterial activity against methicillin resistant Staphylococcus aureus 119 assessed as inhibition of bacterial growth at 0.5 ug/ml incubated for 18 to 20 hrs by CLSI protocol based broth microdilution method; type: functional, organism-based; conditions: dose 0.5 µg/ml, time 18-20 hrs
Staphylococcus aureus [14] = assay: Antibacterial activity against vancomycin resistant Staphylococcus aureus 12 assessed as inhibition of bacterial growth at 0.5 ug/ml incubated for 18 to 20 hrs by CLSI protocol based broth microdilution method; type: functional, organism-based; conditions: dose 0.5 µg/ml, time 18-20 hrs
[15] = Cytotoxicity against African green monkey Vero cells assessed as tolerance by measuring cell viability upto 128 ug/ml incubated for 24 hrs by MTS assay relative to control; type: toxicity, cell-based; conditions: chlorocebus sabaeus, up to 128 µg/mL, read-out: Activity; method in brief: as §4
Staphylococcus aureus [16] = assay: Induction of drug resistance in methicillin resistant Staphylococcus aureus NRS384 USA300 assessed as fold change in MIC measured from passage 5 to 14 by broth microdilution method; type: functional
Method in brief: (§5)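 Multi-step resistance in MRSA USA300 over 14 consecutive passages, with rifampicin as the control antibiotic. The MIC was determined by broth microdilution at each passage. Resistance was defined as a greater than four-fold rise over the initial MIC.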

Staphylococcus aureus [17] = assay: Induction of drug resistance in methicillin resistant Staphylococcus aureus NRS384 USA300 assessed as fold change in MIC measured after 4 passages by broth microdilution method; type: functional; method in brief: as §5
Escherichia coli = assay: Antibacterial activity against Escherichia coli JW55031 assessed as inhibition of bacterial growth incubated for 18 to 20 hrs by CLSI protocol based broth microdilution method; type: functional; conditions: time 18-20 hrs; method in brief: as §3
Clostridioides difficile = assay: Antibacterial activity against Clostridioides difficile ATCC BAA 1870 assessed as inhibition of bacterial growth incubated for 18 to 20 hrs by CLSI protocol based broth microdilution method; type: functional; conditions: time 18-20 hrs
Method in brief: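 C. difficile was diluted from a 0.5 McFarland suspension in BHI supplemented with hemin and vitamin K. It was incubated with serial dilutions of test agent in broth microdilution, and the MIC was recorded.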

Staphylococcus aureus [18] = assay: Antibacterial activity against methicillin resistant Staphylococcus aureus NRS384 USA300 assessed as inhibition of bacterial growth incubated for 18 to 20 hrs by CLSI protocol based broth microdilution method; type: functional; conditions: time 18-20 hrs
Method in brief: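 Broth microdilution against staphylococcal clinical isolates. Each strain was prepared as a 0.5 McFarland suspension and diluted in cation-adjusted Mueller Hinton broth to ~5 × 10^5 CFU mL−1. Serial dilutions of test agents in DMSO stock were incubated with the bacteria, and the MIC was recorded.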

[19] = Cytotoxicity against human HaCaT cells assessed as tolerance by measuring cell viability upto 128 ug/ml incubated for 24 hrs by MTS assay relative to control; type: toxicity, cell-based; conditions: up to 128 µg/mL, read-out: Activity; method in brief: as §4
Vero = assay: Cytotoxicity against African green monkey Vero cells assessed as reduction in cell viability at 64 ug/ml incubated for 24 hrs by MTS assay; type: toxicity, cell-based; conditions: chlorocebus sabaeus, dose 64 µg/ml; method in brief: as §4

SMILES	Activity (Staphylococcus aureus [4])	Activity (Staphylococcus aureus [5])	Activity (Staphylococcus aureus [6])	Activity (Staphylococcus aureus [7])	Activity (Staphylococcus aureus [9])	Activity (Staphylococcus aureus [10])	Activity (Staphylococcus aureus [11])	Activity (Staphylococcus aureus [12])	Activity (Staphylococcus aureus [13])	Activity (Staphylococcus aureus [14])	further results
CC(=O)O[C@H]1C[C@@]2(C)[C@@H](C[C@@H](O)[C@H]3[C@@]4(C)CC[C@@H](O)[C@@H](C)[C@@H]4CC[C@@]32C)/C1=C(\CCC=C(C)C)C(=O)O [FUSIDIC ACID]											Activity (Staphylococcus aureus [1]): Active; Activity (Staphylococcus aureus [2]): 1.5 log10CFU/ml; Activity (Staphylococcus aureus [3]): Active
C/C(=N\NC(=N)N)c1ccc(NC(=O)Nc2ccc(C#CC3(N)CCCCC3)cc2)cc1	Active	Active	Active	Active	Active	Active	Active	Active	Active	Active	viability at 24 h, 64 ug/ml [8]: 100%; viability at 24 h [15]: 100%
CO[C@H]1/C=C/O[C@@]2(C)Oc3c(C)c(O)c4c(O)c(c(/C=N/N5CCN(C)CC5)c(O)c4c3C2=O)NC(=O)/C(C)=C\C=C\[C@H](C)[C@H](O)[C@@H](C)[C@@H](O)[C@@H](C)[C@H](OC(C)=O)[C@@H]1C [RIFAMPIN]											fold change (FC) (Staphylococcus aureus [16]): 15; fold change (FC) (Staphylococcus aureus [17]): >4
C/C(=N\NC(=N)N)c1ccc(NC(=O)Nc2ccc(C#CC3CC3)cc2)cc1											MIC (Escherichia coli): ≥ 64 µg/mL; MIC (Clostridioides difficile): ≥ 64 µg/mL; MIC (Staphylococcus aureus [18]): ≥ 64 µg/mL
C/C(=N\NC(=N)N)c1ccc(NC(=O)Nc2ccc(C#CC(C)(C)O)cc2)cc1	Active	Active	Active	Active	Active	Active	Active	Active	Active	Active	viability at 24 h [19]: 100%; Activity (Vero): Non-Toxic
